Test results taken from PubChem BioAssay AID540324 (Johns Hopkins Ion Channel Center, 2011).
Activity calls are given as the source filed them.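 How the source made its calls: active means maximum inhibition above 30% at any tested concentration, with a dose response curve fitted; inactive means no inhibition at any dose or no dose response curve.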

Test: parental HEK293 potassium flux blockers – cell-based, FluxOR thallium flux, concentration-response, set 2, counter-screen for KCNK9 inhibitor project, SAR follow-up (AID 540324)
Conditions: FluxOR fluorescence ratio; series mostly up to 30 µM
Outline: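 Also added: K+/Tl+ sulfate stimulus, 5x stock; system: parental HEK293 cells; times: dye loading 90 min at room temperature in dark, compound exposure 20 min; replicates: at least duplicate; doses: 10 concentrations; technique: FluxOR thallium-flux fluorescence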

| Structure (SMILES) | outcome |
| --- | --- |
| CCOc1ccccc1NC(=O)c1cccc(NC(=O)c2ccccc2OC)c1 | inactive |
| COc1cccc(C(=O)Nc2cccc(NC(=O)c3cccc(C)c3)c2)c1 | inactive |
| COc1ccccc1NC(=O)c1cccc(NC(=O)CC2CCCC2)c1 | inactive |
| CCOc1ccccc1NC(=O)c1cccc(NC(=O)c2ccccc2Cl)c1 | inactive |
| Cc1ccc(C(=O)Nc2cccc(NC(=O)c3ccccc3)c2)cc1 | inactive |
| Cc1cccc(C(=O)Nc2cccc(NC(=O)c3ccc(C(C)(C)C)cc3)c2)c1 | inactive |
| CCOc1ccccc1C(=O)Nc1cccc(NC(=O)c2ccccc2OC)c1 | inactive |
| CCOc1ccc(NC(=O)c2cccc(NC(=O)C3CCCC3)c2)cc1 | inactive |
| CCOc1ccccc1NC(=O)c1cccc(NC(=O)CC2CCCCC2)c1 | inactive |
| S=c1[nH]nc(-c2ccco2)n1CC1CCCCC1 | inactive |
| COc1ccccc1NC(=O)c1cccc(NC(=O)c2ccccc2)c1 | inactive |
| CCOc1ccccc1NC(=O)c1cccc(NC(=O)C2CC2)c1 | inactive |
| COc1ccccc1NC(=O)c1cccc(NC(=O)c2ccccc2OC)c1 | inactive |
| Cc1cccc(C(=O)Nc2cccc(NC(=O)c3cccc(C(F)(F)F)c3)c2)c1 | inactive |
| CC(C1CC2CCC1C2)n1c(-c2ccco2)n[nH]c1=S (stereo not given) | inactive |
| CCOc1cccc(NC(=O)c2cccc(NC(=O)C3CCCC3)c2)c1 | inactive |
| CCOc1ccccc1NC(=O)c1cccc(NC(=O)CC2CCCC2)c1 | inactive |
| Cc1cccc(S(=O)(=O)Nc2cccc(NC(=O)c3ccccc3)c2)c1 | inactive |

| Structure (SMILES) | outcome |
| --- | --- |
| CC(C1CC2CCC1C2)n1c(-c2ccoc2)n[nH]c1=S (stereo not given) | inactive |
| Cc1cccc(C(=O)Nc2cccc(NC(=O)C3CCCCC3)c2)c1 | inactive |
| COc1ccc(C(=O)Nc2cccc(NC(=O)c3cccc(C)c3)c2)cc1 | inactive |
| Cc1cccc(C(=O)Nc2cccc(NC(=O)c3cccs3)c2)c1 | inactive |
| Cc1cccc(C(=O)Nc2cccc(NC(=O)c3ccccc3Cl)c2)c1 | inactive |
| CCOc1ccccc1NC(=O)c1cccc(NC(=O)c2ccc(Cl)cc2)c1 | inactive |
| O=C(Nc1cccc(NC(=O)c2ccccn2)c1)c1ccccc1 | inactive |
| COc1ccccc1NC(=O)c1cccc(NC(=O)c2ccccc2C(F)(F)F)c1 | inactive |
| Cc1ccccc1C(=O)Nc1cccc(NC(=O)c2ccccc2)c1 | inactive |
| CC(C)n1c(-c2ccco2)n[nH]c1=S | inactive |
| O=C(Nc1ccccc1Cl)c1cccc(NC(=O)C2CCCC2)c1 | inactive |
| O=C(Nc1cccc(NC(=O)c2ccncc2)c1)c1ccccc1 | inactive |
| O=C(Nc1cccc(NC(=O)c2cccs2)c1)c1ccccc1 | inactive |
| O=C(Nc1cccc(NC(=O)C2CCCCC2)c1)c1ccccc1 | inactive |
| Cc1cccc(C(=O)Nc2cccc(NC(=O)c3ccc(C(F)(F)F)cc3)c2)c1 | inactive |
| CCOc1ccccc1NC(=O)c1cccc(NC(=O)c2cccc(C)c2)c1 | inactive |
| Cc1cccc(C(=O)Nc2cccc(NC(=O)c3cccc(C)c3)c2)c1 | inactive |
